# Compounds with a hit are over-represented: about 2.3% of the library has one in this group of screens.
# TRPC6 inhibitor: mouse TRPC6 channel inhibitors, primary screen, cell-based, HEK293, membrane potential dye; Short transient receptor potential channel 6 (Mus musculus), Q61143; ACh-evoked depolarization; hits give low values; B-score at 10 µM; 310,000 compounds, 1.1% hits; AID 2553, 2010;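 active means B-score under library mean minus 3 SD, initial fluorescence not abnormally high, positive integrated signal ratio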;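 further: B-score derived from integrated fluorescence ratio over the kinetic read; more negative B-score means stronger inhibition of depolarization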
# TRPC6 act: mouse TRPC6 channel activators, primary screen, cell-based, HEK293, membrane potential dye; Short transient receptor potential channel 6 (Mus musculus), Q61143; HEK293-TRPC6 membrane potential dye fluorescence; hits give high values; B-score at 10 µM; 310,000 compounds, 0.13% hits; AID 2550, 2010;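 active means B-score of the integrated fluorescence ratio above library mean plus 3 SD, and starting fluorescence ratio within library mean plus 5 SD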;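 further: higher score means more depolarization so channel activation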
# TRPC4 agonist: activators of mouse TRPC4 channel, primary screen, Fluo4 calcium, HEK293 TRPC4beta/mu-opioid cells; Fluo4 calcium fluorescence; hits give high values; B-score at 10 µM; 310,000 compounds, 0.49% hits; AID 2237, 2010;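 active means B-score above 5 SD of library B-scores, and initial fluorescence ratio not above library mean plus 5 SD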;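 further: positive B-score marks a calcium rise read as TRPC4 activation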
# Target sequence (Q9QUQ5 whole entry, looked up): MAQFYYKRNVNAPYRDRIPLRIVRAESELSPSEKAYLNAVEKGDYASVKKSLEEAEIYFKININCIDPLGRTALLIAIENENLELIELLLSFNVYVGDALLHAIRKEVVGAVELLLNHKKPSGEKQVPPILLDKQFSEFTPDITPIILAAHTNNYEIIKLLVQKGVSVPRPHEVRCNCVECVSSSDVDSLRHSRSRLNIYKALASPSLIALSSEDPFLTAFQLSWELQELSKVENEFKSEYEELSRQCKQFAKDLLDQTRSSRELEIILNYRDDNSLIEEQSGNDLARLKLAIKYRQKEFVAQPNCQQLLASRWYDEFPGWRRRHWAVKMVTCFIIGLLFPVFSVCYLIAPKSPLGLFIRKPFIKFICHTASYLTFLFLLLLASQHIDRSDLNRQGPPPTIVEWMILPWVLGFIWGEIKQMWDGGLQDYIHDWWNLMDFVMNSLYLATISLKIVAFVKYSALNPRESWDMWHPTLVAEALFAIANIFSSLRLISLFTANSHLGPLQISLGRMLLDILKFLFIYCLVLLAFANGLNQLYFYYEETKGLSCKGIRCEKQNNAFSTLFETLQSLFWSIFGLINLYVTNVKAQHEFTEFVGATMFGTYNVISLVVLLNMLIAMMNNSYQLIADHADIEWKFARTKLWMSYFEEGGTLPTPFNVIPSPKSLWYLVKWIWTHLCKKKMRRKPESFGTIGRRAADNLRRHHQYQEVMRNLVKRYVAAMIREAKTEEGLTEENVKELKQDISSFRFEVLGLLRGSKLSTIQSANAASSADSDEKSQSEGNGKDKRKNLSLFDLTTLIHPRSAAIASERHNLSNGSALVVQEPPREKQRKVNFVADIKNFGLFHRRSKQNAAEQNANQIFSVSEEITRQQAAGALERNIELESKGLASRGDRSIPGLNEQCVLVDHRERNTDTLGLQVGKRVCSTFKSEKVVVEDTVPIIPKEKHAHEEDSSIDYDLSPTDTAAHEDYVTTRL
#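 Incubation: 45 min room-temperature Fluo4 loading, 110 s read / System: HEK293 cells stably co-expressing mouse TRPC4beta and mu-opioid receptor / Signal: Fluo4 fluorescence, kinetic / Control set: buffer (low) and maximal DAMGO (high) / Measure: integrated baseline-normalised fluorescence ratio, converted to per-well B score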
# TRPC4 block: inhibitors of mouse TRPC4 channel, primary screen, Fluo4 calcium, HEK293 TRPC4beta/mu-opioid cells; Short transient receptor potential channel 4 (Mus musculus), Q9QUQ5; DAMGO-evoked Fluo4 calcium flux; hits give low values; B-score at 10 µM; 300,000 compounds, 0.39% hits; AID 2247, 2010;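 active means B-score over 3 SD under the library average, no early fluorescence shift, positive overall ratio signal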
#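 Signal: kinetic Fluo4 fluorescence imaging of calcium influx. Material: stable TRPC4beta/mu-opioid receptor HEK293 cells. Probe or stimulus: DAMGO in two steps, submaximal then maximal.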
# TRPC4 potent: positive allosteric modulators of TRPC4, primary screen, cell-based, mouse TRPC4beta, HEK293 mu-opioid, Fluo-4 calcium. 310,000 compounds, 0.42% hits. DAMGO EC20, Fluo-4 Ca2+ flux; hits give high values. AID 2227, 2009. B-score at 10 µM;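 active means B-score of calcium response area above 5 SD of library B-scores, with initial fluorescence ratio within 5 SD of library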;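 further: B-score of integrated fluorescence ratio over time as area under calcium response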
# TRPC4 spec 2: second selectivity test of TRPC6 inhibitors: effect on mouse TRPC4. shares compounds with TRPC6 inhibitor. HEK293 TRPC4/MOR, membrane potential dye fluorescence; channel activated by saturating DAMGO dose. inhibition, % at 10 µM. 920 compounds, 42% hits. AID 2776;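 active means compounds whose fluorescence signal differed from control wells by over 3 SD, either direction, in both duplicate plates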
# TRPC4 spec: mouse TRPC4 modulation by TRPC6 hits, confirmation, selectivity assay for TRPC6 inhibitor project, cell-based, HEK293 TRPC4/mu-opioid, membrane potential dye; shares compounds with TRPC6 inhibitor; AID 2777, 2010; 920 compounds, 61% hits; activity change, negative = inhibition, % at 10 µM; membrane potential fluorescence;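 active means rise or fall in signal beyond 3 SD of buffer-only wells in both replicate plates, either sign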;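 further: integrated kinetic ratio of fluorescence range over baseline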
# HEK293 MPD ctr 2-1: nonspecific membrane potential effects, parental HEK293, confirmation, counter-screen for TRPC6 inhibitor project, cell-based, second counter screen | 920 compounds, 31% hits | parental HEK293 membrane potential dye fluorescence; maximal acetylcholine challenge after compound addition | shares compounds with TRPC6 inhibitor | signal change vs control, % at 10 µM;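 active means membrane potential signal moving either way by over 3 SD of the maximum-effect control, in both duplicate plates, meaning non-specific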
# HEK293 MPD ctr-1: membrane potential modulation in parental HEK293, confirmation, counter-screen for TRPC6 inhibitor project, cell-based | shares compounds with TRPC6 inhibitor | parental HEK293 membrane potential dye fluorescence | AID 2780, 2010 | membrane potential signal change, % at 10 µM | 920 compounds, 60% hits;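 active means membrane potential signal shifting up or down by more than 3 SD of buffer-only wells, on both duplicate plates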
# HEK293 MPD ctr-2: parental HEK293 membrane potential modulation, confirmation, counter-screen for TRPC6 modulator project, cell-based | shares compounds with TRPC6 inhibitor | membrane potential dye fluorescence | membrane potential signal change, % at 10 µM | 2,400 compounds, 51% hits | AID 488924, 2010;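 active means membrane potential signal moves up or down beyond 5 SD from buffer-only wells, on both duplicate plates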
# HEK293 MPD ctr 2-2: parental HEK293 nonspecific activity of TRPC6 modulators, second screen | inhibition, % at 10 µM | membrane potential dye fluorescence; after compound, maximal acetylcholine stimulation | AID 488926 | 2,400 compounds, 14% hits | shares compounds with TRPC6 inhibitor;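 active means membrane potential signal drops by more than 5 SD from the mean control signal, in both duplicate plates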;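 further: plate controls were acetylcholine ECmax control wells for no effect and buffer only wells for full effect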
# TRPC4/MOR mod: TRPC4 modulation by TRPC6 hit compounds, confirmation, selectivity assay for TRPC6 modulator project, cell-based, HEK293 TRPC4/mu-opioid, membrane potential dye, mouse; 2,400 compounds, 69% hits; percent change from control (negative = decrease, positive = increase), % at 10 µM; shares compounds with TRPC6 inhibitor; membrane potential fluorescence;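 active means membrane potential signal moved up or down beyond 5 SD of buffer control wells, in both duplicate plates, actives on both sides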;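 further: plate controls were assay buffer wells for no effect and DAMGO maximal-effect wells for full effect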
# TRPC4/MOR inh 2: second selectivity test of TRPC6 modulators against mouse TRPC4; HEK293 TRPC4/mu-opioid, membrane potential dye fluorescence; stimulated with maximal-effect DAMGO; shares compounds with TRPC6 inhibitor; inhibition, % at 10 µM; 2,400 compounds, 55% hits;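 active means drop in membrane potential signal beyond 5 SD of the control wells in both duplicate plates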;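 further: TRPC4 counter screen for TRPC6 hits run under conditions tuned for TRPC6 not TRPC4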
# TRPC6 inh conf: mouse TRPC6 channel inhibitors, confirmation, HEK293 cells, membrane potential dye, duplicate; shares compounds with TRPC6 inhibitor; inhibition, % at 10 µM; ACh-evoked depolarization; 3,300 compounds, 43% hits;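 active means fluorescence ratio falls more than 5 SD below the full-stimulation control mean, in both duplicate runs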;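 further: integrated fluorescence ratio of peak minus minimum over baseline after agonist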
# TRPC6 act confirm: mouse TRPC6 channel activators, confirmation, HEK293 cells, membrane potential dye, duplicate. shares compounds with TRPC6 inhibitor. HEK293-TRPC6 membrane potential dye fluorescence, FDSS. activation, % at 10 µM. 2,800 compounds, 11% hits. AID 488961, 2010;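 active means ratio signal rise beyond 5 SD above unstimulated control wells' mean, seen in both duplicate runs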;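 further: plate controls were buffer EC0 wells for no effect and acetylcholine ECmax response for full effect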
# * marks the source's active call; other numbers are inactive results; i = inactive; / = no result given; + = active, no number.
SMILES,TRPC6 inhibitor,TRPC6 act,TRPC4 agonist,TRPC4 block,TRPC4 potent,HEK293 MPD ctr-2,HEK293 MPD ctr 2-2,TRPC4/MOR mod,TRPC4/MOR inh 2,TRPC6 inh conf,TRPC6 act confirm,others
CCOC(=O)c1c(N2C(=O)CC(Sc3ccccc3C(=O)O)C2=O)sc2c1CCCC2 (stereo not given),i,17.7*,i,i,i,147.0%*,i,8.0%*,i,i,120.0%*,
CCCN1CCN(c2nc(-c3cccs3)nc3ccccc23)CC1,-6.06*,i,i,i,i,-63.5%*,i,-15.0%*,52.0%*,i,i,
CCn1cc(C(=O)OCC(=O)N(C)Cc2ccccc2)c(=O)c2ccc(C)nc21,i,i,i,i,i,/,/,/,/,/,/,
O=C(CNS(=O)(=O)c1cccc(Br)c1)NCC1CCCCC1,i,i,i,i,i,/,/,/,/,/,/,
CCCCNC(=O)NC1(C(F)(F)F)Oc2ccccc2O1,i,i,i,i,i,/,/,/,/,/,/,
N=c1c(C(=O)NCC2CCCO2)cc2c(=O)n3ccccc3nc2n1C1CCCC1 (stereo not given),-5.92*,i,i,i,i,i,i,i,i,i,i,
Clc1ccc2c(N3CCOCC3)ccnc2c1,i,i,i,i,i,/,/,/,/,/,/,
O=C(COC(=O)CNC(=O)c1ccc(Cl)cc1Cl)NC1CCCCCCC1,i,i,i,i,i,/,/,/,/,/,/,
CCOc1ccc(NC(=O)CSc2nnnn2C2CCCC2)cc1,i,i,i,i,i,/,/,/,/,/,/,
O=C(O)c1ccc2c(c1)C(=O)N(c1cccc(S(=O)(=O)Nc3cccc(C(F)(F)F)c3)c1)C2=O,i,i,i,i,i,/,/,/,/,/,/,
COc1ccc(C(=O)N/N=C/c2sc3ccccc3c2O)cc1,i,12.1*,i,i,i,+,+,112.5%*,39.5%*,/,197.5%*,
CC/C(=C\c1oc2cc3ccccc3cc2[n+]1CC)Nc1ccccc1,-5.1*,i,i,i,i,i,i,i,79.5%*,59.0%*,i,
COc1ccc(-c2nc3n(c2C)Cc2ccccc2-3)cc1,-6.17*,i,i,i,i,-69.5%*,i,-14.5%*,52.0%*,i,i,
Oc1c(/C=N/c2ccccn2)sc2ccccc12,-9.12*,i,i,i,i,170.0%*,i,29.5%*,i,i,/,
COc1ccccc1/C=C1\SC(=S)N(CCC(=O)N2CCN(C)CC2)C1=O,-5.27*,i,i,i,i,i,i,i,44.0%*,i,i,
COc1ccccc1NC(=O)CSc1nnnn1-c1ccc(C(=O)O)cc1,i,i,i,i,i,/,/,/,/,/,/,
O=S(=O)(Nc1ccc(F)cc1)N1CCOCC1,i,i,i,i,i,/,/,/,/,/,/,
Cc1cccc(NC(=O)c2ccc(Cl)c(S(=O)(=O)N3CCCCC3)c2)n1,i,i,i,i,i,/,/,/,/,/,/,
O=C(CSCc1cnn(-c2ccccc2)c1-n1cccc1)NCc1ccccn1,-6.28*,i,i,i,i,i,i,11.0%*,i,i,/,
Cc1ccc(C)c(Nc2nc(N)c3ccccc3n2)c1,-15.9*,i,i,i,i,/,/,/,/,89.6%*,i,TRPC4 spec 2=18.5%*;TRPC4 spec=-30.3%*;HEK293 MPD ctr 2-1=-3.0%*;HEK293 MPD ctr-1=-269.0%*
O=C(CCCC1=NS(=O)(=O)c2ccccc2N1)N1CCN(c2ccccc2)CC1,-5.67*,i,i,i,i,i,i,i,i,47.0%*,/,
COc1ccc(-c2cc(=O)oc3c(C)c(OCC(=O)NCCCn4ccnc4)ccc23)cc1,i,i,i,i,i,/,/,/,/,/,/,
CCC(C)NS(=O)(=O)c1ccc(F)c(C(=O)Nc2c(F)cc(F)cc2Br)c1 (stereo not given),i,i,i,i,i,/,/,/,/,/,/,
Cc1ccc(Cl)cc1NC(=O)CC(O)(C(F)(F)F)C(F)(F)F,-8.14*,i,i,i,i,/,/,/,/,110.1%*,/,TRPC4 spec 2=58.0%*;TRPC4 spec=41.3%*;HEK293 MPD ctr 2-1=-77.0%*;HEK293 MPD ctr-1=28.0%*

# Bioassay records as filed in PubChem.
